# Screening results: PubChem BioAssay, several laboratories
# HCV core dimer – inhibitors of HCV core protein dimerization, primary screen, biochemical, TR-FRET, high-throughput | TR-FRET GST/Flag-core106 dimerization, 1536-well | inhibition, % at 5 µM | 300,000 tested, 0.33% active | AID 1899, 2009;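 active = inhibition above the mean of all tested compounds plus 3 SD, set per screening campaign, cut at about 45% in these data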
#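 Assay system: GST-tagged and Flag-tagged HCV core protein residues 1-106 / Times: compound-protein-antibody incubation 4 h at 22.5 °C / Signal: time-resolved FRET, ex 340 nm, em 617 and 671 nm / Evaluation: % inhibition based on acceptor/donor emission ratio / Benchmarks: wells lacking GST-core106 and wells with excess unlabelled core106 / Repeats: singlicate, one well per compound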
# DAGLB inh – DAGLB lipase inhibitors, primary screen, biochemical, fluorescence, HTS. inhibition, % at 5.17 µM. HEK293T DAGLB membrane lysate, EnzChek fluorogenic substrate. 340,000 tested, 0.059% active. Diacylglycerol lipase-beta (Homo sapiens), Q8NCG7; in the data active = inhibition above about 34%;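 note: 0% = enzyme with vehicle and 100% = wells lacking enzyme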
# DNA FID counter-1 – compounds displacing fluorescent DNA intercalator, primary screen, artefact control for HCV NS3 helicase inhibitor project, biochemical, FID fluorescence | AID 1845, 2009 | DNA fluorescent intercalator displacement | inhibition, % at 7.9 µM | 290,000 tested, 0.17% active;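 note: 0% = vehicle and 100% = reference compound; higher means more ethidium bromide displaced from hairpin DNA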
# GPR7 antagonist – GPR7 receptor antagonists, primary screen, cell-based, fluorescence, single concentration | Neuropeptides B/W receptor type 1 (Homo sapiens), P48145 | GPR7-expressing cells, fluorescence antagonist assay | inhibition, % at 4.4 µM | 290,000 tested, 1.1% active; in the data active = inhibition above about 16%, passing the limit was not always enough;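 note: cells stimulated with the agonist NPW; 0% = agonist with vehicle and 100% = vehicle without agonist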
# GRK2 inh – compounds blocking aptamer binding on GRK2 – biochemical, human GRK2, bead flow cytometry, HTS, primary screen | Beta-adrenergic receptor kinase 1 (Homo sapiens), P25098 | 330,000 tested, 0.59% active | AID 488847, 2010 | FAM-aptamer displacement from GRK2 | inhibition of aptamer binding, % at 10 µM;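 active = inhibition of aptamer binding above 40%, roughly 3 SD of noise, on plates passing a quality check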;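 note: median bead fluorescence of bound FAM aptamer so fluorescent compounds give negative values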
# Target sequence (P25098 whole entry, looked up): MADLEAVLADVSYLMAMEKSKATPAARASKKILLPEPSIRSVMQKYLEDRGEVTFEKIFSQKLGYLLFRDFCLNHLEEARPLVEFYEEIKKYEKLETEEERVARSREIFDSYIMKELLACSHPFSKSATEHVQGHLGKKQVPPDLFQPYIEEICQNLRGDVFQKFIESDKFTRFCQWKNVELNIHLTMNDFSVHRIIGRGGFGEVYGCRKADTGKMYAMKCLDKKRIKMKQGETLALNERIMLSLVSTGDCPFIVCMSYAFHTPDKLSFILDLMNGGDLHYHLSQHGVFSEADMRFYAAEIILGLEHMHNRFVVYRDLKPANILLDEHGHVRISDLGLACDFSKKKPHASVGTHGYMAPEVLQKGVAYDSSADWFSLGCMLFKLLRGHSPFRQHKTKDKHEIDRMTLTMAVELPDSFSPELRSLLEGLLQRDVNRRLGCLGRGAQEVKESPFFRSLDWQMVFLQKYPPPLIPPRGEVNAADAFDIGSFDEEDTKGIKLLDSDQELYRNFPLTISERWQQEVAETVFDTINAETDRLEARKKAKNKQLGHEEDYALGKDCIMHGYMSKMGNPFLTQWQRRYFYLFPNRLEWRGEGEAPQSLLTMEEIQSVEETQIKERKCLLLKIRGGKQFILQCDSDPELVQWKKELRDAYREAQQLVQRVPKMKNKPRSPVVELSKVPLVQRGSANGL
# HCV NS3 hel inh – inhibitors of HCV NS3 helicase, primary screen, biochemical, Cy5 molecular beacon fluorescence; Hepatitis C virus NS3 helicase; NS3 helicase DNA unwinding; AID 1800, 2009; inhibition, % at 10.9 µM; 290,000 tested, 0.56% active;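 active = inhibition above the mean of all tested compounds plus 3 SD, set per campaign, cut at about 35% in these data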;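 note: 0% = DMSO wells and 100% = thioflavine S control wells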
#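 Assay system: hepatitis C virus NS3 helicase domain fragment enzyme. Also added: annealed dual-labelled DNA beacon duplex, ATP-started. Timing: 1 h reaction at 25 °C, ATP-initiated. Technique: Cy5 fluorescence at 0 and 60 min, beacon hairpin quenching. Evaluation: % inhibition of unwinding. Replication: one well per compound.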
# NS3 hel confirm – HCV NS3 helicase inhibitors, retest, confirmation, biochemical, Cy5 molecular beacon fluorescence, triplicate | shares compounds with HCV NS3 hel inh | NS3 helicase DNA unwinding | inhibition, % at 10.9 µM | 1,600 tested, 31% active;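 active = inhibition above the mean of all tested compounds plus 3 SD, cutoff set per campaign, cut at about 36% in these data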
# DNA FID counter-2 – compounds displacing fluorescent DNA intercalator, artefact control for HCV NS3 helicase inhibitor project, biochemical, FID fluorescence, triplicate; 1,600 tested, 4% active; shares compounds with HCV NS3 hel inh; inhibition, % at 7.9 µM; DNA fluorescent intercalator displacement; AID 1945, 2009;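 note: 0% = vehicle and 100% = reference compound; higher means more displacement of ethidium bromide from the DNA hairpin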
# DNA FID DR – compounds displacing fluorescent intercalator from DNA, dose response, counter-screen for HCV NS3 helicase inhibitor project, biochemical, fluorescence; shares compounds with HCV NS3 hel inh; fluorescent intercalator displacement from DNA; IC50, µM; 120 tested, under 10 active; call rule not given here
# Numbers without * were called inactive; x = no result shown. Only some compounds are listed: those with a hit (about 2.2% of all), similar ones and a draw of the others. Cut-off read from the data, not from the text of the source, unless noted: active = inhibition above about 37%; inactive = the rest.
SMILES,HCV core dimer,DAGLB inh,DNA FID counter-1,GPR7 antagonist,GRK2 inh,HCV NS3 hel inh,NS3 hel confirm,DNA FID counter-2,others
CCN(CC)C(=O)c1ccc2c(c1)C1C(Cl)C(Sc3ccccc3[N+](=O)[O-])CC1C(C(=O)O)N2 (stereo not given),20,22,13,-5,14,18,x,x,
CC1CCC(NCC(O)c2ccccc2)CC1 (stereo not given),0,-1,0,-7,2,-3,x,x,
Cc1ccccc1-n1c(O)c(/C=C2/C(c3ccccc3)=Nc3ccccc32)c(=O)[nH]c1=O,-34,-1,-8,29*,10,26,x,x,
COC(=O)C1=C(c2ccc(F)cc2OCc2ccccc2)C[C@@H]2CC[C@H]1N2C(=O)NCc1cc(C)oc1C(F)(F)F,x,-25,x,x,0,x,x,x,
O=[N+]([O-])c1ccc(NCc2ccccc2)c2nonc12,-7,x,-9,34*,0,8,x,x,
CCN(CC)C(=O)c1ccc2c(c1)C1C=CCC1C(C(=O)O)N2 (stereo not given),x,1,-35,-1,14,42*,86*,-3,
CC(=O)C1C(N2CC2)CC2C3CCC4=CC(=O)CCC4(C)C3CCC21C (stereo not given),x,3,x,x,x,x,x,x,
O=P1(NCCCn2cc[n+](Cc3nc4ccccc4[nH]3)c2)C=C(c2ccccc2)OC(c2ccccc2)=C1,0,0,24,-7,0,-77,x,x,
OC1(c2ccccc2)CCNC2CCCCC21 (stereo not given),7,2,-1,-19,0,11,x,x,
O=C(O)c1ccccc1NC(=O)N1C[C@H]2C[C@@H](C1)c1cccc(=O)n1C2,0,-1,1,-8,0,42*,-9,8,
CC(C)N=C(NC(C)C)N1CC1,x,-1,x,x,x,x,x,x,
CCCCn1c(NS(=O)(=O)c2ccccc2)c(C(=O)OCC)c2nc3ccccc3nc21,5,-22,-31,-2,0,37*,58*,-39,
CO[C@@H]1C=CC23c4cc5c(cc4CO[C@]2(O)CN(C)[C@H]3C1)OCO5 (stereo not given in full),x,-3,x,x,3,x,x,x,
CCCC(CCC)C(=O)OC[N+](C)(C)CCOC(=O)C(O)(c1ccccc1)C1CCCC1 (stereo not given),3,3,41*,1,0,-63,x,x,
CC(C)c1ccc(N2C(=O)NC(=O)/C(=C/C=C/c3ccco3)C2=O)cc1,35,14,-21,1,8,23,x,x,
CN(C)[C@@H]1C(=O)C(C(N)=O)=C(O)[C@@]2(O)C(=O)C3=C(O)c4c(O)cccc4[C@@](C)(O)[C@H]3C[C@@H]12,52*,x,x,x,42*,x,x,x,
O=[N+]([O-])c1ccc(NCc2ccc(Cl)cc2)c2ccncc12,-12,4,3,-10,2,-6,x,x,
COC(=O)C1=C(c2cccc(OC)c2OC)C[C@@H]2CC[C@H]1N2C(=O)N1CCCC1,8,0,x,x,0,x,x,x,
C[n+]1c(-c2ccccc2)c2cc(N)ccc2c2ccc(N)cc21,-71,4,38*,-12,36,34,x,x,
Cn1cccc1/C=C1/C(=O)NC(=O)N(Cc2ccc(F)cc2)C1=O,-2,13,-11,5,0,33,x,x,
CN(C)C1C(=O)C(C(N)=O)=C(O)C2(O)C(=O)C3=C(O)c4c(O)cccc4C(C)(O)C3CC12 (stereo not given),0,1,0,-13,0,42*,4,11,
CC(Cc1ccc(O)cc1)NCC(O)c1ccc(O)c(O)c1 (stereo not given),x,6,x,x,x,x,x,x,
Cc1cccc(-n2c(/C=C/c3ccc([N+](=O)[O-])o3)nc3ccccc3c2=O)c1,11,2,-20,1,11,61*,15,1,
CCCCN1C(=O)/C(=C/C=C/c2ccco2)C(=O)NC1=S,x,4,-11,-3,x,62*,57*,24,
Cc1cc2c(C(C)C)c(O)c(O)c(C=O)c2c(O)c1-c1c(C)cc2c(C(C)C)c(O)c(O)c(C=O)c2c1O,x,x,31,-14,x,37*,x,x,
SMILES,HCV core dimer,DAGLB inh,DNA FID counter-1,GPR7 antagonist,GRK2 inh,HCV NS3 hel inh,NS3 hel confirm,DNA FID counter-2,others
CC1(C)C2CC=C(CN3CCOCC3)C1C2 (stereo not given),0,1,91*,-7,3,-1,x,x,
c1ccc2c3c([nH]c2c1)C1(CCNCC1)NCC3,4,-5,13,1,0,-2,x,x,
CCCCCSc1cc(OC)c(CCN(C)C)cc1OC,-11,0,37*,18,0,-51,x,x,
Cc1ccccc1-n1c(O)c(C=Nc2ccc(N(C)C)cc2)c(=O)[nH]c1=O,-12,0,-20,3,7,43*,-12,-14,
COc1ccc(C2C3C=CC(C3)C2C(=O)O)cc1 (stereo not given),x,-2,x,x,x,x,x,x,
Cc1c2ccncc2c(C)c2c1[nH]c1ccccc12,-52,-2,54*,-15,2,42*,57*,83*,
O=C1NC(=O)N(c2ccccc2)C(=O)/C1=C\c1ccc([N+](=O)[O-])s1,2,x,-10,-3,6,41*,50*,11,DNA FID DR=>79
Cc1ccc(N2C(=O)NC(=O)/C(=C/C=C/c3ccco3)C2=O)cc1,4,3,-23,-2,3,39*,-8,6,
O=C1NC(=O)N(c2ccccc2)C(=O)/C1=C\c1ccc([N+](=O)[O-])o1,2,x,-14,-11,93*,34,x,x,
Cc1cc(C)cc(N2C(=O)NC(=O)/C(=C\C=C\c3ccco3)C2=O)c1,6,5,-25,3,21,54*,24,6,
O=C1NC(=S)NC(=O)C1=Cc1ccc(Br)s1,4,4,6,-9,2,45*,56*,8,
COc1ccc(CCNCc2ccccc2F)cc1OC,-3,-2,9,-8,0,-3,x,x,
